Active and inactive are the calls of the source. No cut-off for these calls is given here.

A word on the IC50: it is the point on the concentration scale where inhibition reaches its midpoint. Usually inhibition stands for the percentage by which the read-out fell short of the control. For orientation: T/C means the result in the treated group divided by that in the control group, in per cent.

One test has as its system K562. The test can be described thus: Antiproliferative activity against human K562 cells after 72 hrs by MTT assay. The format is functional, cell-based. Conditions: K562, 72 h. For orientation: Formazan colour is commonly taken as a measure of viable cells.
The next test concerns the target Histone deacetylase. The format is protein assay, Homo sapiens.
Test [1] deals with Vascular endothelial growth factor receptor 1 (Homo sapiens, UniProt P17948). The test can be described thus: Inhibition of VEGFR-1 (unknown origin) after 40 mins by kinase-Glo assay. The method in brief:
(§1)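 Kinase-Glo luminescent assay run by a contract lab. Compound, kinase, substrate and ATP diluted in kinase buffer and incubated 40 min at room temperature. IC50 obtained by nonlinear regression of normalized dose–response.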
Background: In Kinase-Glo more light means more ATP remaining.

The test system of a further test is HeLa. The test can be described thus: Antiproliferative activity against human HeLa cells after 72 hrs by MTT assay. It counts as functional, cell-based.
For test [2], the target named is Platelet-derived growth factor receptor beta (Homo sapiens, UniProt P09619). The test can be described thus: Inhibition of PDGFRbeta (unknown origin) after 40 mins by kinase-Glo assay. Put shortly: as §1
The target in test [3] is Vascular endothelial growth factor receptor 3 (Homo sapiens, UniProt P35916). The test can be described thus: Inhibition of VEGFR-3 (unknown origin) after 40 mins by kinase-Glo assay.
The target in test [4] is Fibroblast growth factor receptor 1 (Homo sapiens, UniProt P11362). The test can be described thus: Inhibition of FGFR1 (unknown origin) after 40 mins by kinase-Glo assay.
For test [5], the target named is Histone deacetylase 1/2/3 (Homo sapiens) (UniProt Q13547+O15379+Q92769). The following applies: HeLa, at 100 nM.
Test [6] relates to HUVEC. The test can be described thus: Cytotoxicity activity against HUVEC after 72 hrs by MTT assay. The format is cell-based. The following applies: Homo sapiens. The method in brief: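 HUVECs kept in RPMI1640 with 10% FBS at 37 °C, 5% CO2. Cells seeded the day before, grown 12 h, then exposed to a range of compound concentrations for 72 h. Then 0.5% MTT added for 4 h, formazan dissolved in DMSO, and absorbance read at 570 nm.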

Test [7] addresses Protein deacetylase HDAC6 (Homo sapiens, UniProt Q9UBN7). The test can be described thus: Inhibition of HDAC6 (unknown origin) using fluorogenic Boc-Lys(acetyl)-AMC as substrate preincubated for 5 mins followed by substrate addition measured after 30 mins by fluorescence-based assay.
The next test has as its system Thoracic aorta. The test can be described thus: Antiangiogenic activity in Sprague-Dawley rat thoracic aorta ring assessed as reduction in micro-vessel growth at 5 uM treated every day for 6 days by matrigel-based inverted microscopic analysis relative to control. It counts as functional, tissue-based. Put shortly: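 Aortas taken from 4–6-week-old Sprague–Dawley rats, cut into 1-mm rings and embedded in Matrigel. Rings held 30 min at 37 °C, 5% CO2, then treated daily for 6 days with compound or 0.5% DMSO vehicle. Microvessel outgrowth photographed on day 7 at ×200. Three independent experiments.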

Another test has as its system PC-3. The test can be described thus: Antiproliferative activity against human PC3 cells after 72 hrs by MTT assay. It counts as functional, cell-based. Conditions: PC-3, 72 h.
A further test has as its system MDA-MB-231. The test can be described thus: Antiproliferative activity against human MDA-MB-231 cells after 72 hrs by MTT assay. Conditions: MDA-MB-231, 72 h. It counts as functional, cell-based.
The target of test [8] is T1, Vascular endothelial growth factor receptor 2 (Homo sapiens, UniProt P35968). Nature of the test: Inhibition of VEGFR-2 (unknown origin) at 0.2 uM after 40 mins by kinase-Glo assay relative to control. The method in brief:
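VEGFR-2 tested at a single 200 nM concentration in a Kinase-Glo assay. Compound, kinase, substrate and ATP incubated 40 min at room temperature, then Kinase-Glo reagent added for 15 min and luminescence read. Inhibition rate reported. Replicates n ≥ 2.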

In test [9] the test system is HUVEC. The test can be described thus: Antiangiogenic activity in human HUVEC cells assessed as reduction in capillary-like tubular network formation at 0.1 uM after 6 hrs by phase-contrast microscopy. It counts as functional, cell-based. Put shortly: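 HUVECs trypsinized and seeded at 40000/well on Matrigel polymerized 0.5 h at 37 °C. Cells held 6 h at 37 °C in M199 with 5% FBS, with compound or DMSO. Tube formation viewed and photographed by phase-contrast microscopy at 200 magnification. Three independent experiments.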

In test [10] the target is T1, Vascular endothelial growth factor receptor 2. Nature of the test: Inhibition of VEGF-stimulated VEGFR2 phosphorylation in human HUVEC cells at 100 nM preincubated for 2 hrs followed by VEGF stimulation by Western blot analysis. It counts as cell-based. The method in brief: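 HUVECs pretreated 2 h with compound or DMSO, then stimulated with VEGF (50 ng/ml). Cells lysed in ice-cold RIPA and protein measured by BCA. Lysates run on SDS-PAGE and immunoblotted for phospho-VEGFR-2, with total VEGFR-2 as loading control. Detection by ECL.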

Test [11] has as its system HT-29. The test can be described thus: Antiproliferative activity against human HT-29 cells after 72 hrs by MTT assay. The format is functional, cell-based. The following applies: HT-29, 72 h.
Test [12] addresses Mast/stem cell growth factor receptor Kit (Homo sapiens, UniProt P10721). The test can be described thus: Inhibition of C-kit (unknown origin) after 40 mins by kinase-Glo assay. Put shortly: as §1
The next test concerns HT-1080. Nature of the test: Antiproliferative activity against human HT1080 cells after 72 hrs by MTT assay. The format is functional, cell-based. Conditions: HT-1080, 72 h.
Test [13] concerns the target T1, Vascular endothelial growth factor receptor 2. The test can be described thus: Inhibition of VEGFR-2 (unknown origin) after 40 mins by kinase-Glo assay. The method in brief: as §1
Another test relates to HEL. The test can be described thus: Antiproliferative activity against human HEL cells after 72 hrs by MTT assay. It counts as functional, cell-based.
The next test relates to AGS. Nature of the test: Antiproliferative activity against human AGS cells after 72 hrs by MTT assay. The format is functional, cell-based.
The next test addresses Histone deacetylase 8 (Homo sapiens, UniProt Q9BY41). The test can be described thus: Inhibition of HDAC8 (unknown origin) using fluorogenic Boc-Lys(trifluoroacetyl)-AMC as substrate preincubated for 5 mins followed by substrate addition measured after 30 mins by fluorescence-based assay.
In test [14] the target is Macrophage colony-stimulating factor 1 receptor (Homo sapiens, UniProt P07333). The test can be described thus: Inhibition of C-fms (unknown origin) after 40 mins by kinase-Glo assay.
The next test has as its system KG-1. Nature of the test: Antiproliferative activity against human KG1 cells after 72 hrs by MTT assay. It counts as functional, cell-based. Conditions: KG-1, 72 h.
The next test has as its target Histone deacetylase 2 (Homo sapiens, UniProt Q92769).
In the next test the test system is MOLT-4. The test can be described thus: Antiproliferative activity against human MOLT4 cells after 72 hrs by MTT assay. It counts as functional, cell-based. Conditions: MOLT-4, 72 h.
Another test has as its system ACHN. The test can be described thus: Antiproliferative activity against human ACHN cells after 72 hrs by MTT assay. The format is functional, cell-based.
Test [15] has as its system HT-29. The test can be described thus: Antitumor activity against human HT-29 cells xenografted in BALB/c nu mouse assessed as tumor growth level at 100 mg/kg, po administered for 25 consecutive days measured every 3 days during compound dosing relative to control. It counts as functional. Put shortly:
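HT-29 cells (1×10^7) implanted s.c. in right flank of male BALB/c-nu mice aged 5–6 weeks. At about 100 mm³ (day 10), mice randomized 6 per group and dosed orally for 25 consecutive days. Controls received PBS with 5% DMSO. T/C is mean RTV (Vt/V0) treated over control. TGI taken from final tumor weights. Student's two-tailed t test.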

T1 sequence (P35968 whole entry): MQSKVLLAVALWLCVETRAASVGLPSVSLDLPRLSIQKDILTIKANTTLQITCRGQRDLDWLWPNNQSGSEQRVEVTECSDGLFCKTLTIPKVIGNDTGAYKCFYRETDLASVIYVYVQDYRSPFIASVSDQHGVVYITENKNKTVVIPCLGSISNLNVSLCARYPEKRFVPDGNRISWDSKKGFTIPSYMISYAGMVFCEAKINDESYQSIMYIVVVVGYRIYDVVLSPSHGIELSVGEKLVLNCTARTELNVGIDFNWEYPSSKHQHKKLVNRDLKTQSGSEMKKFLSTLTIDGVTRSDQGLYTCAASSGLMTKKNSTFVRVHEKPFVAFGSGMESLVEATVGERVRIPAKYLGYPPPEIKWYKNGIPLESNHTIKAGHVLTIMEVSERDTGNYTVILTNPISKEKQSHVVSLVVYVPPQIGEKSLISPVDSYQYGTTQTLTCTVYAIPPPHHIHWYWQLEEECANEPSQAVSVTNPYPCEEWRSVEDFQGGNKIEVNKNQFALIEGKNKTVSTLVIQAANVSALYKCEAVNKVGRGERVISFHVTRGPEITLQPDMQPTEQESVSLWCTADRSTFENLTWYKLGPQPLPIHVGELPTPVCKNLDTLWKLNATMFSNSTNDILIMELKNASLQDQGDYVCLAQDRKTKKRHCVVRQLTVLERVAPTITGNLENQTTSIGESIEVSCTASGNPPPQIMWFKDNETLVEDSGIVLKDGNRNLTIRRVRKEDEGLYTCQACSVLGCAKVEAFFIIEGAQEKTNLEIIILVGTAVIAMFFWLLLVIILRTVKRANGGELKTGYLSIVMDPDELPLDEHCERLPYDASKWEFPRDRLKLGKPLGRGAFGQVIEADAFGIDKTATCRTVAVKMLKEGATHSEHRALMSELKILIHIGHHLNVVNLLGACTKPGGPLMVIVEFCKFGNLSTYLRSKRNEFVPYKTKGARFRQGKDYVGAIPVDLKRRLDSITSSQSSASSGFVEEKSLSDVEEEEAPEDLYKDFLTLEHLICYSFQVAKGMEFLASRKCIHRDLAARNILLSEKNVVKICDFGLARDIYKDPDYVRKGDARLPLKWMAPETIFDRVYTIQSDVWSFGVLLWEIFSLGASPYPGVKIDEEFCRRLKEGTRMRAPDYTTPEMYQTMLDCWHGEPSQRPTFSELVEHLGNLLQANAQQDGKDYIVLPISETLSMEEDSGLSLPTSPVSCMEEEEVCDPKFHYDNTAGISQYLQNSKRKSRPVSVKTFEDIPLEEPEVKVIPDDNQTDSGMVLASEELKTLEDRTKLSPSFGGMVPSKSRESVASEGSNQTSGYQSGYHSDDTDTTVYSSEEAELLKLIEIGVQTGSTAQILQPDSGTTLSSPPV
Sequence of Platelet-derived growth factor receptor beta (P09619 whole entry): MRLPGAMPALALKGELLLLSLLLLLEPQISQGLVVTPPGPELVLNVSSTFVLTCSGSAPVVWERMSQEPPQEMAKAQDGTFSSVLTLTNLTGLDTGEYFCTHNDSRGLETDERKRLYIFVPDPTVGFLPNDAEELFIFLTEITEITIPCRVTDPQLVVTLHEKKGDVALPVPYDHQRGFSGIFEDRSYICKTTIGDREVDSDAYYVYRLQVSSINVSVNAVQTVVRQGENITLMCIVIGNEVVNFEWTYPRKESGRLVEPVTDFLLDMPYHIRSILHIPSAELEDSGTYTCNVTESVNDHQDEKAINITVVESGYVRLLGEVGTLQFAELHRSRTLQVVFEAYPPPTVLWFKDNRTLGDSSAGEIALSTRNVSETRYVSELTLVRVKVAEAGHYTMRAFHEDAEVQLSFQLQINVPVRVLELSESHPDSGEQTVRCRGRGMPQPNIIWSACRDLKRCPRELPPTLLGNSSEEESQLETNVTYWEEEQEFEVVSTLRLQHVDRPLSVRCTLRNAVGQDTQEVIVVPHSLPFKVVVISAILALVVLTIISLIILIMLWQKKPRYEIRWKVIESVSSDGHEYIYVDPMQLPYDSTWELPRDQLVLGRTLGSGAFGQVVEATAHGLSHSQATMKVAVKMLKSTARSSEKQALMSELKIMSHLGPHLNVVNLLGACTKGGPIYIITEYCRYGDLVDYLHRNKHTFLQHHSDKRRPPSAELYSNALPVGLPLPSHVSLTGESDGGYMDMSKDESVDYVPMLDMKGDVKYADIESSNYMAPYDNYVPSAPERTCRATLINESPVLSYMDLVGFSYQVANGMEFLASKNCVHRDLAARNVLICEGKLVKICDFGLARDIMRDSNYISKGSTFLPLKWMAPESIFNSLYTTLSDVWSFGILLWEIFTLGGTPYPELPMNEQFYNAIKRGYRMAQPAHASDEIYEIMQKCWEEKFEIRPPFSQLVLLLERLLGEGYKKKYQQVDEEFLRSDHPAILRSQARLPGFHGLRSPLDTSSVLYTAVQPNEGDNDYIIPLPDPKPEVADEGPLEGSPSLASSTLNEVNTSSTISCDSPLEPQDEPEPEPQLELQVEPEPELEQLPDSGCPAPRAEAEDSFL
Sequence of Mast/stem cell growth factor receptor Kit (P10721 whole entry): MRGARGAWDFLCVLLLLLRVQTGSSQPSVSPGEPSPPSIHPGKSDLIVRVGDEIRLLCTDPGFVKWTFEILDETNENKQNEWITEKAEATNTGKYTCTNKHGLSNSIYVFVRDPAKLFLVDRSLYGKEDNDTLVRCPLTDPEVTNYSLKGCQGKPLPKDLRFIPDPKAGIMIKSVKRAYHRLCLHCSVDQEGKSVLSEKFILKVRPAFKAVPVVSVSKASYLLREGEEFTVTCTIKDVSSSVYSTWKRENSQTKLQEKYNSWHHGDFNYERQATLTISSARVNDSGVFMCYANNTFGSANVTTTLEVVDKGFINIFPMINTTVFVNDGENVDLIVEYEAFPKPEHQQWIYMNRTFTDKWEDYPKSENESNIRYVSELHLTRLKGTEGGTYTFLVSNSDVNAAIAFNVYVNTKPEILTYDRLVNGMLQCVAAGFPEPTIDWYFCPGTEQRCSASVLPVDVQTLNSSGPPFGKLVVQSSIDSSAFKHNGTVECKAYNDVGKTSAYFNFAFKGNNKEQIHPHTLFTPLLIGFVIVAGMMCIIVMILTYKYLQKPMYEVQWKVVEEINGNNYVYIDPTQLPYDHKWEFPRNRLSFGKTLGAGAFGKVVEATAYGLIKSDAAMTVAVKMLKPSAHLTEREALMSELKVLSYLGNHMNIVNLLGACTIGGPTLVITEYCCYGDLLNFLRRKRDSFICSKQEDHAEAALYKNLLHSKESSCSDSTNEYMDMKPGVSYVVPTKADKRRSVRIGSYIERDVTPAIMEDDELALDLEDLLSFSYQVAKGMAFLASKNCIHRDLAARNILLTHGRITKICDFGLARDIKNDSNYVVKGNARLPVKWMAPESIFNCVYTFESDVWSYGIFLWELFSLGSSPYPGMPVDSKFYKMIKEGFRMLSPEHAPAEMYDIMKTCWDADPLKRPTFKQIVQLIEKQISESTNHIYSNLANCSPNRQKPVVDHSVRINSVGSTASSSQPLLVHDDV
Sequence of Protein deacetylase HDAC6 (Q9UBN7 whole entry): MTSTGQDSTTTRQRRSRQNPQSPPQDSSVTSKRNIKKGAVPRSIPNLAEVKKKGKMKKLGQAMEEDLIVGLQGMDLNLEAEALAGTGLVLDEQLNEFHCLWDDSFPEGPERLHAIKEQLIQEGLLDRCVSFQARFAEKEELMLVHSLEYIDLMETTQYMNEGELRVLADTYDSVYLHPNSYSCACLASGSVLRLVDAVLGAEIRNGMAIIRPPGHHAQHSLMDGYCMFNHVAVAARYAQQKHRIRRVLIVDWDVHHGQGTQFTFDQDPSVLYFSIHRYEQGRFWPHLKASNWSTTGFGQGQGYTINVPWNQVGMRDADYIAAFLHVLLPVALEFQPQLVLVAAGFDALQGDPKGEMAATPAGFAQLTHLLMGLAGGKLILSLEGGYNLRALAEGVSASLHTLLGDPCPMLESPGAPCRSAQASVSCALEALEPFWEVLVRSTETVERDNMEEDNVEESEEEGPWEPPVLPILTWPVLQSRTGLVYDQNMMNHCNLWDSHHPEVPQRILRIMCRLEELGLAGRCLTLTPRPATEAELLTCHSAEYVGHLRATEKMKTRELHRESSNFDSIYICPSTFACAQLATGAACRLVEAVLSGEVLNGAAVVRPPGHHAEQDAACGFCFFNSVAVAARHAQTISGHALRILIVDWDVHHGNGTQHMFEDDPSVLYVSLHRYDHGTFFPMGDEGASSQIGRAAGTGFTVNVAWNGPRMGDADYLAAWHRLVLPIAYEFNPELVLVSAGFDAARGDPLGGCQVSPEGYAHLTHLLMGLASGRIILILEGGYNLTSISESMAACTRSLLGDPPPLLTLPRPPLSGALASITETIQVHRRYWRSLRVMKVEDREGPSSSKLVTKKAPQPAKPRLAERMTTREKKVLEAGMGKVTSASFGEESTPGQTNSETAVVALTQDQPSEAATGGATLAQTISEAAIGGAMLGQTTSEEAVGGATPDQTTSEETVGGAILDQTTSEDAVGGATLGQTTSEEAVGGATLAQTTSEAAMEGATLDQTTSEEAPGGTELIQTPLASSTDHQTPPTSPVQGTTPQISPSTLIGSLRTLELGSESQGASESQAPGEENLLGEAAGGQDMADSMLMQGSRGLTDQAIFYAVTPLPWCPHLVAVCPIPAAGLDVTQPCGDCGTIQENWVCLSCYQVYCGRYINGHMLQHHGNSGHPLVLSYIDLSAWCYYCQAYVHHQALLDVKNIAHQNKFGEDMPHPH
Sequence of Histone deacetylase 8 (Q9BY41 whole entry): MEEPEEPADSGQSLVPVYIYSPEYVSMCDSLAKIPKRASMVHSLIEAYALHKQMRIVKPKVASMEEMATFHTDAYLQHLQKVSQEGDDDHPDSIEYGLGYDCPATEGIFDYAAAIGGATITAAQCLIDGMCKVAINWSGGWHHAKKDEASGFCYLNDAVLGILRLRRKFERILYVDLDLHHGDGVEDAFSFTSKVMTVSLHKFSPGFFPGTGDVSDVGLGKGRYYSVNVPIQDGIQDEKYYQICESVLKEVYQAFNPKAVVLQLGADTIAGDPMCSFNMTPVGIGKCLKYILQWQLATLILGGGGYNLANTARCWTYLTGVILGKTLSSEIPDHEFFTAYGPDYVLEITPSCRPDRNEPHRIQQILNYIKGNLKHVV

Turning to `Cc1c2ccc(N(C)c3ccnc(Nc4ccc(C(=O)NCCCCCCC(=O)NO)cc4)n3)cc2nn1C`, the IC50 worked out at 990 nM in the test on K562; 3.3 nM on Histone deacetylase; 35 nM in test [1]; 4.36 µM with HeLa; 111 nM in test [2]; 113 nM in test [3]. For the same compound, the IC50 in [4] was determined as 409 nM; in the test with HUVEC [6] it was 21.1 µM; in test [7] it was 72 nM; in the test on PC-3, 1690 nM; with MDA-MB-231, 2960 nM; in the test on HT-29 [11], 2510 nM. Besides, the IC50 is 163 nM in test [12]; 1970 nM with HT-1080; 46 nM in test [13]; 2800 nM in the test on HEL; 4.44 µM in the test with AGS; 1660 nM at Histone deacetylase 8. For the same compound, the IC50 in test [14] was 581 nM; in the test with KG-1, 1600 nM; on Histone deacetylase 2 it was 380 nM; in the test with MOLT-4, 310 nM; with ACHN, greater than 5 µM. Moreover, the inhibition entry in [5] and in [10] was “Active” in each case. In addition, the outcome with Thoracic aorta and in the test on HUVEC [9] was Active. In test [8], this compound gave an inhibition of 93%.
In the case of `O=C(CCCCCCC(=O)Nc1ccccc1)NO` [VORINOSTAT], the T/C in the test on HT-29 [15] is 66%. Further, the inhibition entry in test [10] is “inactive”.

The values are drawn from ChEMBL document CHEMBL4190394, “Discovery of Novel Pazopanib-Based HDAC and VEGFR Dual Inhibitors Targeting Cancer Epigenetics and Angiogenesis Simultaneously” (J Med Chem, 2018).
